Columns and labels:
[1] = biological target: Alpha-galactosidase (Coffea arabica) (UniProt Q5DUH8); experiment: Inhibition of green coffee alpha galactosidase at 1 mM
Outline: (§1)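 Commercial enzymes: yeast α-glucosidase, almond β-glucosidase, green coffee bean α-galactosidase, Aspergillus β-galactosidase. Each was run at its optimum pH and temperature with the matching p-nitrophenyl glycoside at a substrate concentration equal to the calculated Km. Inhibitor was at 1 mM final. Low-pH reactions were stopped with 400 mM Na2CO3. Released p-nitrophenol was read at 405 nm, giving % inhibition.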

[2] = biological target: T1, Beta-galactosidase (Aspergillus niger) (UniProt P29853); experiment: Inhibition of Aspergillus beta galactosidase at 1 mM; outline: as §1
T1 sequence (whole entry): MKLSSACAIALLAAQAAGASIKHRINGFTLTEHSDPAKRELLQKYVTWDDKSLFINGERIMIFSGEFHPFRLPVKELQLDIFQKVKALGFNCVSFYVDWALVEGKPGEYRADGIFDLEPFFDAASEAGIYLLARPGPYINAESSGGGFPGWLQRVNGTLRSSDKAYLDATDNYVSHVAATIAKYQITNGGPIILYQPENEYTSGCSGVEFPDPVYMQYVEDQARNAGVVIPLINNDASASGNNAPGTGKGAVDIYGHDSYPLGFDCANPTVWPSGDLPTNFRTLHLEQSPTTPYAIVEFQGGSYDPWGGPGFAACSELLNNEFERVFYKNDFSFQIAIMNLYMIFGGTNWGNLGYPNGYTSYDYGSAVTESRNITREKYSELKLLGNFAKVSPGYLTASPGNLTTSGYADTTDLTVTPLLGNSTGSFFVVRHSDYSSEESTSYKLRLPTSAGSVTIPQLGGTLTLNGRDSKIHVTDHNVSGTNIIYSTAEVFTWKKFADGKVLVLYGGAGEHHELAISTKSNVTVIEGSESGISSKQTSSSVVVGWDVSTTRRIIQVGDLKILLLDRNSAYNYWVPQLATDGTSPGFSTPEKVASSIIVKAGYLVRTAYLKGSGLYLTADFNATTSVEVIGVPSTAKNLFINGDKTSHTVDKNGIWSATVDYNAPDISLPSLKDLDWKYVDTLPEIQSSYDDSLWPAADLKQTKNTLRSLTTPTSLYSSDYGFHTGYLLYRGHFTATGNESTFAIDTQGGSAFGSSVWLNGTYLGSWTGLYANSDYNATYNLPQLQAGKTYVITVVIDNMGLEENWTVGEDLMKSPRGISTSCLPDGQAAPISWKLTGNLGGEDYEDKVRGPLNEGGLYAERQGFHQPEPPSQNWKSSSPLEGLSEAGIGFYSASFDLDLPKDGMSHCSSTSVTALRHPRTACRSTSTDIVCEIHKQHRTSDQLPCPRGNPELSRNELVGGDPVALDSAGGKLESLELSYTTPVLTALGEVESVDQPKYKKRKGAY

Saccharomyces cerevisiae = experiment: Inhibition of yeast alpha glucosidase at 1 mM; outline: as §1
[3] = Inhibition of yeast alpha glucosidase; set-up: species or system Saccharomyces cerevisiae
Alpha-galactosidase = Alpha-galactosidase (Coffea arabica, UniProt Q5DUH8); experiment: Inhibition of green coffee alpha galactosidase
Beta-galactosidase = biological target: T2, Beta-galactosidase (Bos taurus, UniProt Q58D55); experiment: Inhibition of bovine liver beta galactosidase
T2 sequence (Q58D55 whole entry): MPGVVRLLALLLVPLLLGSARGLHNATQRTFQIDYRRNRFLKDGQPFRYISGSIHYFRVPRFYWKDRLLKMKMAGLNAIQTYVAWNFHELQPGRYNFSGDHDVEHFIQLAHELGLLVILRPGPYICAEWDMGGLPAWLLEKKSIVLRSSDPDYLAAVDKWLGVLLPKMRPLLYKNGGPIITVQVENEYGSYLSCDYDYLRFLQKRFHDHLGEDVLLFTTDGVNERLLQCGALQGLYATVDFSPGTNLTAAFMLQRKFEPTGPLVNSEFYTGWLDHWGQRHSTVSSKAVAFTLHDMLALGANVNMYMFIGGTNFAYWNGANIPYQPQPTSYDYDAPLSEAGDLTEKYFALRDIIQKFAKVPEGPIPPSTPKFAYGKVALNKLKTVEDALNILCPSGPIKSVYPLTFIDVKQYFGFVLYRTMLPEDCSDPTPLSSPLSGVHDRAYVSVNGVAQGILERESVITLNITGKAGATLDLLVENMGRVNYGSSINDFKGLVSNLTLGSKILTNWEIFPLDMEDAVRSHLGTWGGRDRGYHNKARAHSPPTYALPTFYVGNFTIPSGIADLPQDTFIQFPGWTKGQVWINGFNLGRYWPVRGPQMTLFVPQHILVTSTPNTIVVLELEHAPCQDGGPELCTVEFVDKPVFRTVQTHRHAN

[4] = biological target: T3, Alpha-glucosidase-like (Oryza sativa Japonica Group) (UniProt A0A5S6RD55); experiment: Inhibition of rice alpha glucosidase at 1 mM
T3 sequence (whole entry): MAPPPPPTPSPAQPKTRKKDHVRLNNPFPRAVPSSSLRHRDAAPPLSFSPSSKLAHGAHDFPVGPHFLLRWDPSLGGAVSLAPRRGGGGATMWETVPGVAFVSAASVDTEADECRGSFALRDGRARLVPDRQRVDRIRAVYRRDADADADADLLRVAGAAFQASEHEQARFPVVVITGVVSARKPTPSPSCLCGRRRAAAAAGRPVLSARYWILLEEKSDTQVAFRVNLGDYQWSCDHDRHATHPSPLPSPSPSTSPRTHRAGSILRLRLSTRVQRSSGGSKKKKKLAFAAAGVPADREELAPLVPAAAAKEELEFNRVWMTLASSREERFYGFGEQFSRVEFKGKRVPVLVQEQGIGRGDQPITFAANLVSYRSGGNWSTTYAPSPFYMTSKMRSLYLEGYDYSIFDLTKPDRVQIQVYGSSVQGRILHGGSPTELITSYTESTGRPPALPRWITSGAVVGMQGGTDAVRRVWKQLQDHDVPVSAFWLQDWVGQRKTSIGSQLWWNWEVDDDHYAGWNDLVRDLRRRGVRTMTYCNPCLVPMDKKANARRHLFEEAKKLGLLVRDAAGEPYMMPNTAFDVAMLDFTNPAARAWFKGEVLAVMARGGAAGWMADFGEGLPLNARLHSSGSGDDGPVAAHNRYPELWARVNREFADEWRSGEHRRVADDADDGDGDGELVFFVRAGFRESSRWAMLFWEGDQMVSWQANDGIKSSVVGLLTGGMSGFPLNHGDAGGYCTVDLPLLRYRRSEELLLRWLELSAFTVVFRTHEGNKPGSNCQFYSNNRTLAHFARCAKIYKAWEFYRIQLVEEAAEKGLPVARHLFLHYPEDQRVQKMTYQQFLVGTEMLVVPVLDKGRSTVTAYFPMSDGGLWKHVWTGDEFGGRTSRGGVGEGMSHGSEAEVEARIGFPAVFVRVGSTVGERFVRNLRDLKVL

Sequence of Alpha-galactosidase (Q5DUH8 whole entry): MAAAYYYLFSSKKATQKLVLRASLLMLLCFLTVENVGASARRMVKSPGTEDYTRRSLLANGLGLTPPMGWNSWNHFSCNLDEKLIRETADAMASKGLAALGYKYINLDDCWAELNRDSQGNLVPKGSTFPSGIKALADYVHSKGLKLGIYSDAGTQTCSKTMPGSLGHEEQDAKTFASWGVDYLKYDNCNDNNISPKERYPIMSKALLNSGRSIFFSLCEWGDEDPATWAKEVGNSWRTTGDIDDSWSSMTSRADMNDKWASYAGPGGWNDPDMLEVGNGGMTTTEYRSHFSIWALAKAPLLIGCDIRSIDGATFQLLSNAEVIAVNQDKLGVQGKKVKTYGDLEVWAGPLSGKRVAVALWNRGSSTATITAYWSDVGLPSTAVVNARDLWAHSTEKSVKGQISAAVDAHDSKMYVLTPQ
Sequence of Alpha-galactosidase (Coffea arabica) (Q5DUH8 as listed by the source): as the sequence (Q5DUH8 whole entry) above

Q: Which results are given for `CCCCCCC[C@@H]1C[C@H](O)[C@@H](O)[C@@H](CO)N1`?
A: inhibition [1]: < 40%; inhibition [2]: < 40%; inhibition (Saccharomyces cerevisiae): < 40%

Q: With `CCC[C@@H]1C[C@H](O)[C@@H](O)[C@@H](CO)N1` as the molecule, how does the inhibition [1] read?
A: < 40%

Q: And the inhibition [2]?
A: < 40%

Q: What about the inhibition (Saccharomyces cerevisiae) of the same molecule?
A: < 40%

Q: What does the source list for `CC[C@@H]1C[C@@H](O)[C@@H](O)[C@@H](CO)N1`?
A: inhibition [2]: < 40%; Ki [3]: 123 µM; Ki (Alpha-galactosidase): 721 µM

Q: For `CCCCCCCCCCC[C@@H]1C[C@H](O)[C@@H](O)[C@@H](CO)N1`, which inhibition [1] is on record?
A: < 40%

Q: What about the inhibition [2] of the same molecule?
A: < 40%

Q: And the Ki [3]?
A: 196 µM

Q: Which results are given for `CC[C@@H]1C[C@H](O)[C@@H](O)[C@@H](CO)N1`?
A: IC50 (Beta-galactosidase): 34 µM; IC50 (Alpha-galactosidase): 6.4 µM; inhibition [4]: < 40%

Q: Which results are given for `CCCCCCC[C@@H]1C[C@@H](O)[C@@H](O)[C@@H](CO)N1`?
A: inhibition [2]: < 40%; Ki [3]: 154 µM; Ki (Alpha-galactosidase): 141 µM

Q: Which results are given for `CCCC[C@@H]1C[C@H](O)[C@@H](O)[C@@H](CO)N1`?
A: inhibition [1]: < 40%; inhibition [2]: < 40%; inhibition (Saccharomyces cerevisiae): < 40%

Source: ChEMBL document CHEMBL1147832, “Flexible synthesis and biological evaluation of novel 5-deoxyadenophorine analogues” (Bioorg Med Chem Lett, 2006)
